In the library only some 4.4% were active in any assay of this set; here they are far more common.
Tb MetRS inh: Trypanosoma brucei MetRS inhibition. purified T. brucei MetRS, ATP depletion, Kinase-Glo luminescence. AID 624268. hit rate 0.4% among 360,000. inhibition, % at 11.9 µM;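 active = inhibition above a per-plate cutoff of the control wells' mean inhibition plus 3 SD, cut at about 5.5% in these data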;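 also: 0% = DMSO wells median and 100% = median of wells with control inhibitor compound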
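Measured by: Kinase-Glo luciferase luminescence reporting remaining unconsumed ATP. Material: purified T. brucei MetRS enzyme. Doses: 11.9 µM compound single dose, 0.9% DMSO. Medium: HEPES buffer containing pyrophosphatase, BSA, spermine, DTT. Times: 15 min preincubation, 2 h reaction, all 25 °C. Reagent: methionine, ATP and bulk E. coli tRNA.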
AI-2 QS modul: modulators of Vibrio harveyi AI-2 quorum sensing system; Vibrio harveyi JMH597 AI-2 luminescence/OD600 ratio, 9 h; active compounds read low; strain lacks LuxN and CqsS sensors; 0 = neutral-control median; activity change, % at 7.5 µM; hit rate 0.4% among 300,000; AID 2094; in the data active = activity change below about -75%, passing the limit was not always enough;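 also: luminescence divided by OD600 gain over 9 h not by final OD600 alone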
MsrA inhibitor: inhibits bovine methionine sulfoxide reductase A; purified bovine MsrA, absorbance read-out; inhibition, % at 15.5 µM; hit rate 0.75% among 360,000; in the data active = inhibition above about 4.5%;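 also: 0% = vehicle wells with enzyme and 100% = reference inhibitor wells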
bovine MsrA act: bovine methionine sulfoxide reductase A activation. hit rate 0.3% among 360,000. activation, % at 10.6 µM. purified bovine MsrA, absorbance read-out. AID 602163; in the data active = activation above about 7.5%;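 also: 0% = vehicle and 100% = reference activator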
m5-HT2A agonist: agonists of mouse serotonin 5-HT2A receptor (HTR2A) | P35363 | CHO-K1 mHTR2A beta-arrestin complementation, luminescence; percent of 30 µM serotonin response | activation, % at 7.6 µM | hit rate 0.66% among 360,000;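 active = activation above a run cutoff, the mean activation of all tested compounds plus 3 SD, cut at about 14% in these data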;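 also: 0% = plate median of compound wells and 100% = 30 µM serotonin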
AHR act: activates the human aryl hydrocarbon receptor; P35869; AHR-responsive luciferase reporter cells, luminescence; activation, % at 5 µM; hit rate 2.5% among 320,000; AID 2796; in the data active = activation above about 47%;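 also: 0% = vehicle wells and 100% = reference agonist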
AHR act confirm: confirmation of human aryl hydrocarbon receptor activators; shares compounds with AHR act; human cells, AHR-responsive luciferase reporter, luminescence; activation, % at 9 µM; hit rate 87% among 2,300; AID 2845; in the data active = activation above about 49%;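 also: HepG2 hepatoma cells carrying a DRE-driven firefly luciferase reporter; 0% = vehicle wells and 100% = reference agonist wells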
PXR counter: counter-screen for AHR activators: human PXR activators; shares compounds with AHR act; cell-based PXR reporter, luciferase luminescence; activation, % at 11.6 µM; hit rate 88% among 2,300; in the data active = activation above about 11%;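 also: human hepatoma DPX-2 cells expressing full-length human PXR; 0% = DMSO and 100% = reference agonist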
Target sequence (O75469 whole entry, looked up): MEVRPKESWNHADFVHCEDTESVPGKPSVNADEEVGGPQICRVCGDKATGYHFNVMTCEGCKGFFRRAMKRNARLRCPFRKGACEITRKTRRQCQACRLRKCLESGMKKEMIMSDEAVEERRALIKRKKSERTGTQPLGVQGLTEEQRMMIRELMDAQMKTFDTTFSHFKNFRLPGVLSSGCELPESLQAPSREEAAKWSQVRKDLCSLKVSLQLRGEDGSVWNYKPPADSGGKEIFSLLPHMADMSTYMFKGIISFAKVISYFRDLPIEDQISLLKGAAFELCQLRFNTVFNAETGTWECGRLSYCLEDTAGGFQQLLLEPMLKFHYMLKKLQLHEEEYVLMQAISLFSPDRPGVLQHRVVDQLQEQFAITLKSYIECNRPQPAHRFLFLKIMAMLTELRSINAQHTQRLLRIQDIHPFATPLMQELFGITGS
An asterisk follows results filed as active; / = no result given.

SMILES	Tb MetRS inh	AI-2 QS modul	MsrA inhibitor	bovine MsrA act	m5-HT2A agonist	AHR act	AHR act confirm	PXR counter
COCCCNC(=S)NNC(=O)c1cccnc1	0	2	1	1	-3	108*	33	6
CNC(=O)c1[nH]cnc1C(=O)Nc1cccc(C)c1	0	/	0	-4	0	101*	133*	24*
O=C(Nc1ccc(F)c(F)c1)c1oc2ccccc2c1NC(=O)C1CCCO1 (stereo not drawn)	1	4	0	-1	2	81*	135*	24*
NC1=NC(=O)/C(=C/c2ccc(-c3ccc(S(N)(=O)=O)cc3)o2)S1	0	3	1	-3	3	121*	88*	16*
CCCCNC(=S)N(C)/N=C/c1ccc(OCC(=O)Nc2c(C)cc(C)cc2C)c(OC)c1	-1	38	5	-10	-1	6	/	/
CC(=O)N(c1ccc(Cl)cc1)c1nc(C)cc(C)c1C#N	-1	16	-1	-6	3	102*	112*	110*
C[C@H](NS(=O)(=O)c1ccc(Cl)cc1)C(=O)OCC(=O)Nc1cc(S(=O)(=O)N2CCOCC2)ccc1Cl	-1	/	0	-8	9	/	/	/
COc1cccc(/C=N/n2c(C3CCCCC3)n[nH]c2=S)c1OC	0	13	-1	-1	5	5	/	/
CCOC(=O)c1c(C)[nH]c(C(=O)N/N=C\c2ccccc2Cl)c1C	0	28	1	2	-9	81*	73*	15*
COC(=O)c1cccc(Nc2cc(C)n(-c3cccc(C(=O)OC)c3)c(=O)c2)c1	/	/	0	/	/	/	/	/
O=S(=O)(c1ccc(C(F)(F)F)cc1)N1CCCc2nc(-c3ccccc3)ccc21	/	/	0	/	/	/	/	/
COc1cccc(CN(C)C(=O)Cn2cc(C)c(=O)[nH]c2=O)c1	-1	/	0	-1	13	/	/	/
COc1ccc(OC)c2nc(-c3ccc4c(c3)OCO4)ccc12	0	5	0	-2	-5	117*	125*	46*
COc1ccc2c(c1)[C@@H](NC(=O)c1ccncc1)[C@H](C)[C@H]2c1ccccc1	/	/	-1	/	/	/	/	/
CCNC(=S)N(CCCN(CC)CC)Cc1cc2cc3c(cc2[nH]c1=O)OCO3	0	13	2	-7	12	4	/	/
Cc1ccc(S(=O)(=O)N(C)CC(=O)Nc2ccccc2N2CCCC2)cc1	0	/	0	-1	-3	2	/	/
Cn1c(=O)n(CCc2ccccc2)c(=O)c2c1ncn2Cc1ccccc1	-1	15	2	-5	-7	81*	95*	28*
CN(C)S(=O)(=O)Oc1ccsc1C(=O)Nc1ccc(Cl)c(Cl)c1	0	29	1	-1	6	90*	122*	35*
COc1ccc(Cl)cc1NC(=O)C(OC)c1ccccc1 (stereo not drawn)	0	3	1	1	-2	101*	97*	47*
Cc1onc(C(=O)Nc2cccnc2Cl)c1[N+](=O)[O-]	0	19	0	-2	1	-2	/	/
Cc1ccc(NS(=O)(=O)c2ccc(C(=O)Nc3nncs3)cc2)cc1	0	/	1	0	3	2	/	/
O=C(NCc1ccccc1)N1CCN(c2ccc(F)cc2)CC1	-1	6	0	-2	0	-2	/	/
CCN(CC)c1ccc(/C=N/NC(=O)c2ccc3c(c2)OCCO3)cc1	0	47	3	-1	-7	/	/	/
CN1CCN(C2=Nc3c(Cl)cc(Cl)c4cccc2c34)CC1	0	10	0	-4	-9	82*	91*	27*
CC(=O)N1C[C@H]2CON(C)[C@H]2C[C@H]1c1ccccc1	-1	/	0	-10	2	/	/	/
SMILES	Tb MetRS inh	AI-2 QS modul	MsrA inhibitor	bovine MsrA act	m5-HT2A agonist	AHR act	AHR act confirm	PXR counter
O=C1N[C@@H](Cc2ccccc2)C(=O)N2[C@H]1CSCCS2(=O)=O	/	/	0	/	/	/	/	/
Fc1ccc(N2CCN(c3nc(-c4ccco4)cc(C(F)(F)F)n3)CC2)cc1	0	23	-1	0	4	115*	105*	14*
CCOC1=C2[C@@H](CN(S(=O)(=O)c3ccc(C)cc3)[C@H]2c2ccccc2)[C@H]2C(=O)N(Cc3ccccc3)C(=O)[C@H]2C1	0	/	-1	-8	3	/	/	/
NC1=C(c2ccccc2)C(=O)NC1=O	0	13	0	-3	-1	-2	/	/
COc1ccc(/C=N/Nc2nc(C)cc(=O)[nH]2)cc1OC	-1	19	4	-11	7	/	/	/
COc1cc2ncnc(Nc3ccc4c(c3)OCO4)c2cc1OC	0	14	2	-3	6	104*	101*	25*
Cc1cc(-c2onc(C)c2C(=O)Nc2ccc(C(F)(F)F)cc2)no1	4	12	-1	-1	3	84*	95*	39*
CN1CCN(CC#Cc2ccccc2)CC1CCO (stereo not drawn)	0	19	1	-2	5	2	/	/
Cc1nc(SCc2nc3c(F)cccc3[nH]2)c2oc3ccccc3c2n1	0	/	0	-6	3	80*	80*	40*
CC/C(=N\NC(=O)c1ccc2c(c1)OCO2)c1ccccc1	0	10	1	-2	-8	/	/	/
CC(=O)NCCNc1nc2c(-c3ccccc3)nnn2c2ccccc12	0	18	2	-2	-5	88*	113*	19*
Clc1ccccc1Nc1nc(-c2ccncc2)nc2ccccc12	-1	1	0	-3	-1	15	/	/
CCCCN(C(=O)C1=CC=CN2CCS(=O)(=O)N=C12)c1ccccc1	-1	/	2	-14	-5	/	/	/
Brc1c(-c2ccc3c(c2)OCO3)nc2ncccn12	-1	21	1	-3	-3	101*	116*	22*
Cc1nc(-c2ccc(C(F)(F)F)cc2)sc1C(=O)NN	0	4	1	1	0	86*	10	14*
C=CCN1C(=O)c2ccccc2NC1c1ccc(Br)s1 (stereo not drawn)	0	9	-1	-3	9	2	/	/
CC1CC(=Cc2ccc([N+](=O)[O-])cc2)C(=O)O1 (stereo not drawn)	0	/	3	-7	-4	/	/	/
COc1c(C(=O)Nc2nccs2)ccc2ccccc12	0	24	1	-3	2	84*	149*	27*
Cc1nc(Cl)sc1C(=O)Nc1ccc(C(F)(F)F)cc1	-1	-41	3	-10	-2	99*	106*	/
Cn1c(=O)c2c(SCC(=O)N3CCOCC3)nc(-c3ccccc3Cl)nc2n(C)c1=O	0	19	-1	-2	7	2	/	/
O=C(Nc1ccc(C(=O)O)cc1)/C(=C\c1ccccc1)NC(=O)c1ccco1	0	14	0	-2	4	-1	/	/
CCn1c2ccccc2c2cc(NC(=O)c3cccc([N+](=O)[O-])c3C)ccc21	0	35	0	0	-4	113*	87*	55*
CC(=O)Nc1cncc(-c2cccc(C(=O)N3CCOCC3)c2)n1	0	/	0	-4	-1	/	/	/

High-throughput results (PubChem)
